# DYRK1A inh = rat Dyrk1A kinase inhibitors, primary screen, biochemical, single point, plate reader. ADP-Glo luminescence, NFATc1 peptide. 310,000 tested, 0.43% active. inhibition, % at 12.5 µM. Dual specificity tyrosine-phosphorylation-regulated kinase 1A (Rattus norvegicus), Q63470; in the data active = inhibition above about 50%;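 note: plate controls were vehicle with enzyme for no effect and no enzyme for full effect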
# CAL PDZ FP-1 = untagged CAL PDZ binding inhibitors, primary screen, biochemical, fluorescence polarization, HTS; Golgi-associated PDZ and coiled-coil motif-containing protein (Homo sapiens), Q9HD26; purified CAL PDZ, TMR-peptide fluorescence polarization, 1 h; inhibition, % at 24.9 µM; 300,000 tested, 0.92% active; AID 602252, 2012;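 active = mean inhibition of at least 30% with at least half of replicates also reaching 30%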;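 note: 0% = DMSO neutral control and 100% = excess unlabeled competitor peptide PRC23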
# CAL PDZ FP-2 = CAL PDZ peptide-binding inhibitors, primary screen, biochemical, fluorescence polarization, Cer-tagged CAL PDZ, HTS; AID 504414, 2011; inhibition, % at 20 µM; 330,000 tested, 0.02% active; Golgi-associated PDZ and coiled-coil motif-containing protein (Homo sapiens), Q9HD26; purified CAL PDZ, TMR-peptide fluorescence polarization, 1 h;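 active = highest replicate inhibition of at least 40%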;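 note: plate controls were DMSO neutral control wells for no effect and unlabeled competitor peptide control wells for full effect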
#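 System: purified tagged CAL PDZ domain construct (CerCALP). Schedule: 1 h incubation at room temperature before polarization reading. Medium: 25 mM sodium phosphate pH 7.4, 150 mM NaCl, TCEP, IgG, Thesit. Read-out: percent inhibition from loss of millipolarization. Measured by: FP readout, S and P plane fluorescence. Probe or stimulus: fluorescent TMR peptide probe.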
# ARNT TACC3 PPI = disruptors of ARNT/TACC3 protein interaction, primary screen, biochemical, AlphaScreen, single concentration; Transforming acidic coiled-coil-containing protein 3 (Homo sapiens), Q9Y6A5; AlphaScreen His-ARNT PAS-B/GST-TACC3 binding, luminescence; TACC3 fragment carries E629A point mutation; inhibition, % at 9.99 µM; 390,000 tested, 0.66% active;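 active = mean inhibition of replicates at least 50% and at least half of replicates each reaching 50%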;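 note: 0% = complete ARNT plus TACC3 wells and 100% = ARNT alone without TACC3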
# ADP-Glo artifact = ADP-Glo luciferase interference without Dyrk1A, dose response, artefact control for Dyrk1A inhibitor project, biochemical, luminescence, cherry-pick, set 02 | shares compounds with DYRK1A inh | ADP-Glo luciferase artifact assay, no Dyrk1A | AC50, µM (doses to about 12 µM), inactives show at the top dose activity change, negative = inhibition | 1,300 tested, under 10 active;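 active = fitted half-maximal dose AC50 no more than ten times the top valid tested dose, with luminescence dropping as dose rises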
# Starred values were filed as active, the others as inactive; / = no result shown. This is a sample that favours compounds with a hit; in the whole collection about 1.4% have one here.
SMILES,DYRK1A inh,CAL PDZ FP-1,CAL PDZ FP-2,ARNT TACC3 PPI,others
CC(=O)Nc1ccc(N=Cc2c(O)n(Cc3ccco3)c(=O)[nH]c2=O)cc1,7,/,-2,-12,
O=C(Cn1ncc2ccccc21)N1CCC2(CC1)OCCO2,1,0,0,9,
CCc1nc2ccc(N3CCN(C)CC3)cc2nc1CC,/,49*,-2,-4,
CSc1ncc(CN2CCCC(C(=O)c3cccc(Cl)c3)C2)cn1 (stereo unspecified),-2,48*,0,3,
Cc1ccccc1-n1c(O)c(/C=N/NC(=O)c2ccncc2)c(=O)[nH]c1=O,4,0,1,71*,
CN1CCN(c2ccc3nccnc3c2)CC1,/,-5,-1,-3,
O=C1NC(=O)C(Nc2ccccc2)C(=O)N1,-5,-5,-2,33*,
CCn1c(=O)n(CC)c2cc([N+](=O)[O-])c(N3CCNCC3)cc21,0,69*,13,2,
COc1ccc(C#Cc2ccc([C@@H]3[C@@H](CO)N4CCCCN(C(=O)Cc5ccncc5)C[C@H]34)cc2)cc1,/,/,/,9,
COc1cccc(CN2CCNCC2)c1OC,-4,90*,15,0,
CC(=O)O[C@H]1CC[C@@]2(C)C(=CC[C@@H]3[C@@H]2CC[C@]2(C)C(=O)CC[C@@H]32)C1,-10,1,-1,-5,
C[n+]1c(-c2ccccc2)c2cc(N)ccc2c2ccc(N)cc21,18,2,12,47*,
Clc1ccc(C(Cl)(Cl)Cl)c(Cl)c1,/,71*,0,/,
Cn1ncnc2c(=O)n(C)c(=O)nc1-2,68*,-3,-3,39,
Cc1ccc(OP2(=O)Nc3cc(C)c(C)cc3S2)cc1 (stereo unspecified),7,0,-2,46*,
N#Cc1cccc(-c2ccc([C@H]3[C@@H](CO)N4CCCCN(C(=O)Cc5ccccc5)C[C@@H]34)cc2)c1,/,/,/,2,
COc1ccc(C#Cc2ccc([C@@H]3[C@H]4CN(C(=O)Cc5ccccc5)CCCCN4[C@H]3CO)cc2)cc1,/,/,/,-9,
O=c1[nH]c(=S)n(-c2ccccc2)c(O)c1C=NCCN1CCNCC1,0,-3,-1,1,
CCCCCC(=O)N[C@@H](c1ccccc1)[C@@H](O)C(=O)O[C@H]1C[C@@]2(O)[C@@H](OC(=O)c3ccccc3)C3[C@](C)(C(=O)[C@H](O)C(=C1C)C2(C)C)[C@@H](OC1OCC(O)C(O)C1O)C[C@H]1OC[C@@]31OC(C)=O (stereo partly specified),-3,4,-1,57*,
O=C(O)[C@H]1[C@H](CO)[C@H]2Cn3c(ccc(C4=CCCCC4)c3=O)[C@@H]1N2C(=O)Cc1ccccn1,/,/,/,1,
COc1ccc2nc(/N=C/c3c(O)n(-c4cccc(Cl)c4)c(=O)[nH]c3=O)sc2c1,-1,-4,/,79*,
CCCC#Cc1ccc([C@@H]2[C@@H](CO)N3CCCCN(C(=O)Cc4ccccn4)C[C@@H]23)cc1,/,/,/,-1,
COc1ccc(CN2CCN(Cc3ccccc3OC)CC2)cc1,-7,-2,0,-10,
CCCCC(=O)N/N=C/c1c(O)n(CCCC)c(=S)[nH]c1=O,-2,/,-1,61*,
N#Cc1cccc(-c2ccc([C@@H]3[C@H](CO)N4CCCCN(C(=O)Cc5ccccc5)C[C@@H]34)cc2)c1,/,/,/,0,
SMILES,DYRK1A inh,CAL PDZ FP-1,CAL PDZ FP-2,ARNT TACC3 PPI,others
O=C(N/N=C/c1c(O)n(Cc2ccco2)c(=O)[nH]c1=O)c1ccccc1O,1,6,1,65*,
CCC(=O)N1[C@@H]2Cn3c(ccc(C4=CCCC4)c3=O)[C@H]1[C@@H](C(=O)OC)[C@@H]2CO,/,/,/,0,
CCn1c(=O)n(CC(=O)N2CCC3(CC2)OCCO3)c(=O)c2ccccc21,9,52*,-1,2,
O=C(Cc1ccccn1)N1CCCCN2[C@@H](CO)[C@@H](c3ccc(-c4ccccc4)cc3)[C@@H]2C1,/,/,/,5,
Cc1c(C)c2ccc(OCC(=O)N3CCC(C(=O)O)(c4ccccc4)CC3)c(C)c2oc1=O,4,2,0,2,
Cc1ccc(-n2c(O)c(C=NCCCn3ccnc3)c(=O)[nH]c2=O)cc1,-2,73*,-1,-3,
CC(C)(C)C(=O)O[C@H]1CC[C@@]2(C)C(=CC(=O)C3C2CC[C@]2(C)C(=O)CCC32)C1 (stereo partly specified),2,85*,0,-3,
O=C(O)[C@H]1[C@H](CO)[C@H]2Cn3c(ccc(-c4ccncc4)c3=O)[C@@H]1N2S(=O)(=O)c1ccccc1F,/,/,/,-2,
CCN1CCN(c2ccc(N)cc2C)CC1,1,0,2,48*,
CCOc1ccccc1N=C1SCCCN1C,2,/,0,-14,
CCN(CC)C(=O)c1ccc2c(c1)C1C=CCC1C(C(=O)O)N2 (stereo unspecified),-4,1,2,13*,
CC(=O)N1CCCSC1=Nc1ccccc1,/,58*,-1,-18,
COc1ccc(C=C2C(=O)NC(=S)NC2=O)cc1,/,-4,0,6,
Cn1c(=O)c2c(nc(N/N=C/c3c(O)n(-c4ccccc4)c(=S)[nH]c3=O)n2C)n(C)c1=O,-5,0,-1,58*,
Cc1c(N=Cc2c(O)n(Cc3ccccc3)c(=O)[nH]c2=O)c(=O)n(-c2ccccc2)n1C,-1,0,-2,/,
O=C(Cc1ccccc1)N1CCCCN2[C@H](C1)[C@H](c1ccc(-c3ccccc3)cc1)[C@@H]2CO,/,/,/,8,
COC(=O)[C@H]1[C@H](CO)[C@H]2Cn3c(ccc(-c4cccc(OC)c4)c3=O)[C@@H]1N2CC1CC1,/,/,/,-5,
FC(F)(F)c1ccccc1CCN1CCNCC1,0,33*,1,-4,
COCC#Cc1ccc([C@@H]2[C@H]3CN(C(=O)Cc4ccccn4)CCCCN3[C@H]2CO)cc1,/,/,/,-2,
CN1CCc2nc3sc(C#N)c(N)c3c(-c3cccs3)c2C1,51*,/,-2,5,ADP-Glo artifact=6%
COC(=O)[C@H]1[C@H](CO)[C@H]2Cn3c(ccc(C4=CCCCC4)c3=O)[C@@H]1N2Cc1ccccn1,/,/,/,11,
O=c1[nH]c(=O)n(Cc2ccco2)c(O)c1C=NCc1ccco1,4,1,-2,-2,
O=C(N/N=C/C1C(=O)NC(=S)N(c2ccccc2)C1=O)c1cc(Br)c(O)c(Br)c1 (stereo unspecified),-2,4,/,65*,
CNC(=S)N1CCn2cccc2C1c1cccnc1 (stereo unspecified),-5,78*,7,0,
CC(C)c1ccc(-n2c(O)c(/C=N/NC(=O)c3ccncc3)c(=O)[nH]c2=O)cc1,-3,-5,0,61*,
